Measured values as given in ChEMBL document CHEMBL3864121, “Development of ebsulfur analogues as potent antibacterials against methicillin-resistant Staphylococcus aureus” (Bioorg Med Chem, 2016).
Converted amounts (≈) assume the structure as drawn. The source made the active and inactive calls. The calls are words filed in the database; no cut-off is given here.

Assays:
Staphylococcus aureus [1] = assay: Antibacterial activity against methicillin-sensitive Staphylococcus aureus ATCC 6538 measured after overnight incubation by broth double-dilution method; assay type: functional
How it was run: (§1)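 MIC by broth double-dilution in liquid Mueller-Hinton medium. Values are reported in µg/mL.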

Staphylococcus aureus [2] = assay: Antibacterial activity against methicillin-sensitive Staphylococcus aureus ATCC 25923 measured after overnight incubation by broth double-dilution method; assay type: functional; how it was run: as §1
Staphylococcus aureus [3] = assay: Antibacterial activity against methicillin-sensitive Staphylococcus aureus ATCC 29213 measured after overnight incubation by broth double-dilution method; assay type: functional; how it was run: as §1
Staphylococcus aureus [4] = assay: Antibacterial activity against methicillin-resistant Staphylococcus aureus ATCC 33591 measured after overnight incubation by broth double-dilution method; assay type: functional; how it was run: as §1
Staphylococcus aureus [5] = assay: Antibacterial activity against methicillin-resistant Staphylococcus aureus 1 measured after overnight incubation by broth double-dilution method; assay type: functional; how it was run: as §1
Staphylococcus aureus [6] = assay: Antibacterial activity against methicillin-resistant Staphylococcus aureus 2 measured after overnight incubation by broth double-dilution method; assay type: functional; how it was run: as §1
Staphylococcus aureus [7] = assay: Antibacterial activity against methicillin-resistant Staphylococcus aureus BRS3 measured after overnight incubation by broth double-dilution method; assay type: functional; how it was run: as §1
Staphylococcus aureus [8] = assay: Antibacterial activity against methicillin-resistant Staphylococcus aureus C1 measured after overnight incubation by broth double-dilution method; assay type: functional; how it was run: as §1
Staphylococcus aureus [9] = assay: Antibacterial activity against methicillin-resistant Staphylococcus aureus C2 measured after overnight incubation by broth double-dilution method; assay type: functional; how it was run: as §1
Staphylococcus aureus [10] = assay: Antibacterial activity against methicillin-resistant Staphylococcus aureus C7 measured after overnight incubation by broth double-dilution method; assay type: functional; how it was run: as §1
Staphylococcus aureus [11] = assay: Antibacterial activity against methicillin-resistant Staphylococcus aureus C14 measured after overnight incubation by broth double-dilution method; assay type: functional; how it was run: as §1
Staphylococcus aureus [12] = assay: Antibacterial activity against methicillin-resistant Staphylococcus aureus C16 measured after overnight incubation by broth double-dilution method; assay type: functional; how it was run: as §1
Staphylococcus aureus [13] = assay: Antibacterial activity against methicillin-resistant Staphylococcus aureus C19 measured after overnight incubation by broth double-dilution method; assay type: functional; how it was run: as §1
Staphylococcus aureus [14] = assay: Antibacterial activity against methicillin-resistant Staphylococcus aureus G1 measured after overnight incubation by broth double-dilution method; assay type: functional; how it was run: as §1
Staphylococcus aureus [15] = assay: Antibacterial activity against methicillin-resistant Staphylococcus aureus G6 measured after overnight incubation by broth double-dilution method; assay type: functional; how it was run: as §1
Staphylococcus aureus [16] = assay: Antibacterial activity against methicillin-resistant Staphylococcus aureus G12 measured after overnight incubation by broth double-dilution method; assay type: functional; how it was run: as §1
Staphylococcus aureus [17] = assay: Antibacterial activity against methicillin-resistant Staphylococcus aureus G14 measured after overnight incubation by broth double-dilution method; assay type: functional; how it was run: as §1
Staphylococcus aureus [18] = assay: Antibacterial activity against methicillin-resistant Staphylococcus aureus NRS4 measured after overnight incubation by broth double-dilution method; assay type: functional; how it was run: as §1
Staphylococcus aureus [19] = assay: Antibacterial activity against methicillin-resistant Staphylococcus aureus NRS51 measured after overnight incubation by broth double-dilution method; assay type: functional; how it was run: as §1
Staphylococcus aureus [20] = assay: Antibacterial activity against methicillin-resistant Staphylococcus aureus NRS77 measured after overnight incubation by broth double-dilution method; assay type: functional; how it was run: as §1
Staphylococcus aureus [21] = assay: Antibacterial activity against methicillin-resistant Staphylococcus aureus S14 measured after overnight incubation by broth double-dilution method; assay type: functional; how it was run: as §1
Staphylococcus aureus [22] = assay: Antibacterial activity against methicillin-resistant Staphylococcus aureus S17 measured after overnight incubation by broth double-dilution method; assay type: functional; how it was run: as §1
Staphylococcus aureus [23] = assay: Antibacterial activity against methicillin-resistant Staphylococcus aureus S22 measured after overnight incubation by broth double-dilution method; assay type: functional; how it was run: as §1
Staphylococcus aureus [24] = assay: Antibacterial activity against methicillin-resistant Staphylococcus aureus S24 measured after overnight incubation by broth double-dilution method; assay type: functional; how it was run: as §1
Staphylococcus aureus [25] = assay: Antibacterial activity against methicillin-resistant Staphylococcus aureus USA100 measured after overnight incubation by broth double-dilution method; assay type: functional; how it was run: as §1
Staphylococcus aureus [26] = assay: Antibacterial activity against methicillin-resistant Staphylococcus aureus USA200 measured after overnight incubation by broth double-dilution method; assay type: functional; how it was run: as §1
Staphylococcus aureus [27] = assay: Antibacterial activity against methicillin-resistant Staphylococcus aureus USA300 measured after overnight incubation by broth double-dilution method; assay type: functional; how it was run: as §1
Staphylococcus aureus [28] = assay: Antibacterial activity against methicillin-resistant Staphylococcus aureus USA600 measured after overnight incubation by broth double-dilution method; assay type: functional; how it was run: as §1
[29] = system: Staphylococcus epidermidis; assay: Antibacterial activity against Staphylococcus epidermidis ATCC 35984 measured after overnight incubation by broth double-dilution method; assay type: functional; conditions: RP62A
How it was run: (§2)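 MIC by broth double-dilution in Mueller-Hinton medium. Re-testing at the time-kill inoculum used 1×10^6 CFU/mL.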

Enterococcus faecalis [30] = assay: Antibacterial activity against Enterococcus faecalis ATCC 29212 measured after overnight incubation by broth double-dilution method; assay type: functional; how it was run: as §2
Enterococcus faecalis [31] = assay: Antibacterial activity against Enterococcus faecalis ATCC 49533 measured after overnight incubation by broth double-dilution method; assay type: functional; how it was run: as §2
Enterococcus faecium = assay: Antibacterial activity against Enterococcus faecium BM4105-RF measured after overnight incubation by broth double-dilution method; assay type: functional; how it was run: as §1
Enterococcus = assay: Antibacterial activity against Vancomycin-resistant Enterococcus measured after overnight incubation by broth double-dilution method; assay type: functional; how it was run: as §1
Listeria monocytogenes = assay: Antibacterial activity against Listeria monocytogenes ATCC 19115 measured after overnight incubation by broth double-dilution method; assay type: functional; how it was run: as §2
[32] = system: Mycolicibacterium smegmatis; assay: Antibacterial activity against Mycobacterium smegmatis MC2-155 measured after overnight incubation by broth double-dilution method; assay type: functional; conditions: str. MC2 155; how it was run: as §1
[33] = Cytotoxicity against HEK293 cells assessed as cell death up to 10 ug/ml measured after 24 hrs by resazurin dye-based fluorescence analysis relative to untreated control; assay type: toxicity; conditions: human, hek293, 24 h
Acinetobacter baumannii = assay: Antibacterial activity against Acinetobacter baumannii ATCC 19606 measured after overnight incubation by broth double-dilution method; assay type: functional; how it was run: as §2
Enterobacter cloacae = assay: Antibacterial activity against Enterobacter cloacae ATCC 13047 measured after overnight incubation by broth double-dilution method; assay type: functional; conditions: subsp. cloacae ATCC 13047; how it was run: as §1
Escherichia coli = assay: Antibacterial activity against Escherichia coli MC1061 measured after overnight incubation by broth double-dilution method; assay type: functional; how it was run: as §1
Klebsiella pneumoniae = assay: Antibacterial activity against Klebsiella pneumoniae ATCC 27736 measured after overnight incubation by broth double-dilution method; assay type: functional; how it was run: as §1
Pseudomonas aeruginosa = assay: Antibacterial activity against Pseudomonas aeruginosa ATCC 27853 measured after overnight incubation by broth double-dilution method; assay type: functional; how it was run: as §2
Salmonella enterica = assay: Antibacterial activity against Salmonella enterica ATCC 14028 measured after overnight incubation by broth double-dilution method; assay type: functional; how it was run: as §2
[34] = system: Staphylococcus epidermidis; assay: Antibacterial activity against Staphylococcus epidermidis ATCC 12228 measured after overnight incubation by broth double-dilution method; assay type: functional; how it was run: as §2
Staphylococcus aureus [35] = assay: Bacteriostatic activity against methicillin-resistant Staphylococcus aureus S22 at 0.5 times MIC measured up to 3 to 6 hrs by time kill analysis; assay type: functional
Staphylococcus aureus [36] = assay: Bacteriostatic activity against methicillin-resistant Staphylococcus aureus S22 at MIC measured up to 3 to 6 hrs by time kill analysis; assay type: functional
Staphylococcus aureus [37] = assay: Antibacterial activity against methicillin-resistant Staphylococcus aureus S22 using 1 10^6CFU/ml measured after overnight incubation by broth double-dilution method; assay type: functional

## O=c1c2ccccc2sn1-c1cccc2ccccc12
Staphylococcus aureus [1]
  MIC: > 125 µg/mL
Staphylococcus aureus [2]
  MIC: 2 µg/mL (≈ 7.21 µM)
Staphylococcus aureus [3]
  MIC: 0.5 µg/mL (≈ 1.8 µM)
Staphylococcus aureus [4]
  MIC: 0.5 µg/mL (≈ 1.8 µM)
Staphylococcus aureus [5]
  MIC: 1 µg/mL (≈ 3.61 µM)
Staphylococcus aureus [6]
  MIC: 0.5 µg/mL (≈ 1.8 µM)
Staphylococcus aureus [7]
  MIC: 2 µg/mL (≈ 7.21 µM)
Staphylococcus aureus [8]
  MIC: 2 µg/mL (≈ 7.21 µM)
Staphylococcus aureus [9]
  MIC: 0.5 µg/mL (≈ 1.8 µM)
Staphylococcus aureus [10]
  MIC: 1 µg/mL (≈ 3.61 µM)
Staphylococcus aureus [11]
  MIC: 2 µg/mL (≈ 7.21 µM)
Staphylococcus aureus [12]
  MIC: 15.6 µg/mL (≈ 56.2 µM)
Staphylococcus aureus [13]
  MIC: 0.5 µg/mL (≈ 1.8 µM)
Staphylococcus aureus [14]
  MIC: 2 µg/mL (≈ 7.21 µM)
Staphylococcus aureus [15]
  MIC: 0.5 µg/mL (≈ 1.8 µM)
Staphylococcus aureus [16]
  MIC: 0.5 µg/mL (≈ 1.8 µM)
Staphylococcus aureus [17]
  MIC: 2 µg/mL (≈ 7.21 µM)
Staphylococcus aureus [18]
  MIC: 2 µg/mL (≈ 7.21 µM)
Staphylococcus aureus [19]
  MIC: 1 µg/mL (≈ 3.61 µM)
Staphylococcus aureus [20]
  MIC: 2 µg/mL (≈ 7.21 µM)
Staphylococcus aureus [21]
  MIC: ≤ 0.25 µg/mL
Staphylococcus aureus [22]
  MIC: 1 µg/mL (≈ 3.61 µM)
Staphylococcus aureus [23]
  MIC: 1 µg/mL (≈ 3.61 µM)
Staphylococcus aureus [24]
  MIC: 0.5 µg/mL (≈ 1.8 µM)
Staphylococcus aureus [25]
  MIC: 0.5 µg/mL (≈ 1.8 µM)
Staphylococcus aureus [26]
  MIC: 2 µg/mL (≈ 7.21 µM)
Staphylococcus aureus [27]
  MIC: 2 µg/mL (≈ 7.21 µM)
Staphylococcus aureus [28]
  MIC: 2 µg/mL (≈ 7.21 µM)
[29]
  MIC: 0.25 µg/mL (≈ 0.901 µM)
Enterococcus faecalis [30]
  MIC: > 125 µg/mL
Enterococcus faecalis [31]
  MIC: > 125 µg/mL
Enterococcus faecium
  MIC: > 125 µg/mL
Enterococcus
  MIC: 0.5 µg/mL (≈ 1.8 µM)
Listeria monocytogenes
  MIC: 2 µg/mL (≈ 7.21 µM)
[32]
  MIC: 1 µg/mL (≈ 3.61 µM)
[33]
  Activity: > 20%

## NCC[C@H](O)C(=O)N[C@@H]1C[C@H](N)[C@@H](O[C@H]2O[C@H](CN)[C@@H](O)[C@H](O)[C@H]2O)[C@H](O)[C@H]1O[C@H]1O[C@H](CO)[C@@H](O)[C@H](N)[C@H]1O [AMIKACIN]
Staphylococcus aureus [1]
  MIC: 2 µg/mL (≈ 3.42 µM)
Staphylococcus aureus [2]
  MIC: ≤ 0.25 µg/mL
Staphylococcus aureus [3]
  MIC: 62.5 µg/mL (≈ 107 µM)
Staphylococcus aureus [4]
  MIC: 31.3 µg/mL (≈ 53.4 µM)
Staphylococcus aureus [5]
  MIC: 31.3 µg/mL (≈ 53.4 µM)
Staphylococcus aureus [6]
  MIC: 3.9 µg/mL (≈ 6.66 µM)
Staphylococcus aureus [7]
  MIC: 62.5 µg/mL (≈ 107 µM)
Staphylococcus aureus [8]
  MIC: 2 µg/mL (≈ 3.42 µM)
Staphylococcus aureus [9]
  MIC: 2 µg/mL (≈ 3.42 µM)
Staphylococcus aureus [10]
  MIC: 7.8 µg/mL (≈ 13.3 µM)
Staphylococcus aureus [11]
  MIC: 31.3 µg/mL (≈ 53.4 µM)
Staphylococcus aureus [12]
  MIC: 31.3 µg/mL (≈ 53.4 µM)
Staphylococcus aureus [13]
  MIC: 3.9 µg/mL (≈ 6.66 µM)
Staphylococcus aureus [14]
  MIC: 31.3 µg/mL (≈ 53.4 µM)
Staphylococcus aureus [15]
  MIC: 15.6 µg/mL (≈ 26.6 µM)
Staphylococcus aureus [16]
  MIC: 15.6 µg/mL (≈ 26.6 µM)
Staphylococcus aureus [17]
  MIC: 31.3 µg/mL (≈ 53.4 µM)
Staphylococcus aureus [18]
  MIC: 31.3 µg/mL (≈ 53.4 µM)
Staphylococcus aureus [19]
  MIC: 15.6 µg/mL (≈ 26.6 µM)
Staphylococcus aureus [20]
  MIC: 0.5 µg/mL (≈ 0.854 µM)
Staphylococcus aureus [21]
  MIC: 7.8 µg/mL (≈ 13.3 µM)
Staphylococcus aureus [22]
  MIC: 31.3 µg/mL (≈ 53.4 µM)
Staphylococcus aureus [23]
  MIC: 7.8 µg/mL (≈ 13.3 µM)
Staphylococcus aureus [24]
  MIC: 31.3 µg/mL (≈ 53.4 µM)
Staphylococcus aureus [25]
  MIC: 62.5 µg/mL (≈ 107 µM)
Staphylococcus aureus [26]
  MIC: 62.5 µg/mL (≈ 107 µM)
Staphylococcus aureus [27]
  MIC: 62.5 µg/mL (≈ 107 µM)
Staphylococcus aureus [28]
  MIC: 62.5 µg/mL (≈ 107 µM)
[29]
  MIC: 15.6 µg/mL (≈ 26.6 µM)
Enterococcus faecalis [30]
  MIC: 125 µg/mL (≈ 213 µM)
Enterococcus faecalis [31]
  MIC: > 125 µg/mL
Enterococcus faecium
  MIC: 125 µg/mL (≈ 213 µM)
Enterococcus
  MIC: 62.5 µg/mL (≈ 107 µM)
Listeria monocytogenes
  MIC: 3.9 µg/mL (≈ 6.66 µM)
[32]
  MIC: ≤ 0.25 µg/mL
Acinetobacter baumannii
  MIC: 7.8 µg/mL (≈ 13.3 µM)
Enterobacter cloacae
  MIC: 1 µg/mL (≈ 1.71 µM)
Escherichia coli
  MIC: 2 µg/mL (≈ 3.42 µM)
Klebsiella pneumoniae
  MIC: 1 µg/mL (≈ 1.71 µM)
Pseudomonas aeruginosa
  MIC: 31.3 µg/mL (≈ 53.4 µM)
Salmonella enterica
  MIC: 7.8 µg/mL (≈ 13.3 µM)
[34]
  MIC: 31.3 µg/mL (≈ 53.4 µM)
Staphylococcus aureus [35]
  Activity: Active
Staphylococcus aureus [36]
  Activity: Active
Staphylococcus aureus [37]
  Activity: Active
